ChEMBL document CHEMBL4513216, “Probing the Open Global Health Chemical Diversity Library for Multistage-Active Starting Points for Next-Generation Antimalarials” (ACS Infect Dis, 2020)

Assay: Toxicity liver stage against HepG2, at 10uM
Format: cell-based
Parameters: test concentration 10 uM, cell line HepG2-A16-CD81EGFP
Details: human, HepG2-A16-CD81EGFP cells; read-out: INHIBITION
How it was run: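 Uninfected HepG2-A16-CD81EGFP cells, 3 × 10^3 per well, 1536-well, plated on prespotted compound at 10 μM final, parasite-free screening media added to match infected plates; puromycin 10 μM positive, DMSO 0.5% negative; run in parallel with 48 h PbLuc assay at 37 °C, 5% CO2; viability by CellTiter-Glo luminescence, normalized to controls.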

Row | SMILES | cytotoxicity at 10 µM [%]
1 | Cc1c(C(=O)O)sc2nc(C(F)(F)F)ccc12 | 1.5
2 | CN1CCOC[C@H]1c1nc(-c2ccc(F)cc2F)c[nH]1 | -5.66
3 | COCCNC(=O)c1cccnc1Oc1ccc(Cl)cc1 | 6.99
4 | CC(C)CNC(=O)C1CC(=O)N(c2n[nH]c3ccccc23)C1 (stereo not given) | -11.6
5 | Cc1cc(C(=O)N2CC[C@@H]3CN(C)S(=O)(=O)[C@@H]3CC2)no1 | -7.55
6 | CCC(=O)N1CCC2(CC1)CC(CC(=O)NC1CC1)c1ccccc1O2 (stereo not given) | 2.64
7 | O=C1COC2(CCN(Cc3ccco3)CC2)CN1Cc1cccnc1 | -4.25
8 | Cc1ccc(CN2CC[C@H]3C(=O)N(c4cccnc4)CCO[C@H]3C2)o1 | 7.8
9 | CCS(=O)(=O)N1C[C@H]2CN(Cc3ccc(OC)cc3)C(=O)[C@H]2C1 | -1.34
10 | CC(C)Nc1ncnc2c1CCN(C(=O)[C@H]1CCCO1)CC2 | -0.685
11 | O=C(Nc1ccccc1)N1CCC2(CC(=O)N(c3ccsc3)C2)C1 (stereo not given) | 2.58
12 | Cc1ccoc1C(=O)N1CCO[C@H]2[C@H](OCc3ccncc3)CC[C@@H]21 | 9.06
13 | O=C(O)C1CCN(C(=O)CCn2ccc3cc(Br)ccc32)CC1 | 15.5
14 | Cc1cccc(-c2cc(C(=O)O)sn2)c1 | -0.475
15 | CS(=O)(=O)N1CCC(Oc2cnccn2)CC1 | 0.097
16 | Cn1cc(C2CC(=O)NC23CCN(c2ncc(F)cn2)CC3)cn1 (stereo not given) | -5.39
17 | CCn1nnc2c1C(COC)CN(C(=O)COc1ccccc1)C2 (stereo not given) | -17.1
18 | COc1cccc(Cn2cc(N3C(=O)[C@H]4CCCC[C@H]4C3=O)cn2)c1 | -11.9
19 | CCn1nc(C)c(NC(=O)c2cc(NC(=O)C(C)C)n(C)n2)c1C | 0.568
20 | Cc1nc(C(Cc2ccsc2)NC(=O)CCN2CCOCC2)sc1C (stereo not given) | 7.04
21 | O=C(Cc1ccccc1)N1CCC(c2nnc(-c3ccccn3)o2)CC1 | 2.83
22 | CNc1cncc(C2CCCN2C(=O)CCn2ccnc2)n1 (stereo not given) | 3.91

Row | SMILES | cytotoxicity at 10 µM [%]
23 | C[C@]1(O)CCN(Cc2ncccc2F)C[C@@H]1Oc1ccccc1 | -21.4
24 | Cc1cc2c(=O)n3c(nc2s1)CCN(C(=O)c1cnn(C)c1)CC3 | -1.94
25 | Cc1noc(C)c1-c1cccc(CC2CCN(C(=O)c3cscn3)C2)n1 (stereo not given) | -6.66
26 | O=C(c1ccccn1)N1CCC(Cc2cnc3[nH]ccc3c2)CC1 | -7.75
27 | Cn1cc(C(=O)N2CCCC(Cc3cnccn3)C2)cn1 (stereo not given) | -8.16
28 | Cc1cccc(C(=O)NCCS(=O)(=O)Cc2ccccc2)c1 | -7.43
29 | CN1CCOC(CNCc2cnc(C(C)(C)C)s2)C1 (stereo not given) | -2.87
30 | Cc1nc(NS(=O)(=O)c2cc(Br)ccc2C)no1 | 1.68
31 | N#Cc1ccc(CN2CCC(CN3CCOCC3)C2)cc1 (stereo not given) | -7.01
32 | N#CC1(NC(=O)c2c(F)ccc(OC(F)F)c2F)CCOCC1 | -8.29
33 | Cc1cc(C)n(CC2CCN(CC(O)Cn3cccn3)CC2)n1 (stereo not given) | -5.58
34 | COCCC1(CNC(=O)Nc2ccc(-n3ccnn3)cc2)CCC1 | -0.677
35 | O=C(NCCCN1CCOCC1)C(OC1CCCC1)c1ccccc1 (stereo not given) | -5.95
36 | CC(C)(C)[S+]([O-])CCNC(=O)c1csc(NC2CC2)n1 (stereo not given) | 13.4
37 | O=C(NCCNC(=O)c1ccc(Cl)cc1)NCCn1cccc1 | 5.95
38 | CC(NC(=O)NCCCn1cccn1)c1ccccn1 (stereo not given) | -11.5
39 | O=C(CCNS(=O)(=O)c1ccc(Cl)cc1)NCc1ccoc1 | -11.8
40 | CCN(Cc1nc2c(cnn2C)c(=O)[nH]1)c1ccccc1C | 2.78
41 | CN(Cc1ccncc1)C(=O)c1ccc(F)c(NS(C)(=O)=O)c1 | -0.453
42 | CC1CN(C(=O)c2ccc(=O)n(C)c2)c2ccccc2NC1=O (stereo not given) | -2.09
43 | O=C(CNc1cc2c(cc1Br)OCCO2)NC1CCS(=O)(=O)C1 (stereo not given) | 6.43
44 | N#Cc1cc(N2CCC(CS(N)(=O)=O)CC2)nc2ccccc12 | -6.03

Row | SMILES | cytotoxicity at 10 µM [%]
45 | COCCN(Cc1ccco1)Cc1nc(-c2ccccc2C)no1 | 6.72
46 | COCCN(c1ccncc1)S(=O)(=O)c1cc(C)c(F)cc1F | -6.54
47 | CCS(=O)(=O)CC(=O)Nc1cccc2c1CN(CC(C)C)C2 | 2.25
48 | CS(=O)(=O)N(Cc1ccon1)c1cccc(Br)c1 | 7.57
49 | CC(=O)NCCc1ccc(S(=O)(=O)Nc2cc(F)ccc2C)s1 | -13.6
50 | Cc1oc(-c2cccs2)nc1C(=O)N(C)C1(C#N)CCC1 | 5.09
51 | CC(O)CN1CCC(CN(C)Cc2ccc(C#N)cc2F)CC1 (stereo not given) | -1.87
52 | COc1ccccc1NC(=O)NCCCC(=O)Nc1cn[nH]c1 | -9.55
53 | Cc1[nH]ncc1C(=O)N(CC(C)C)CC(O)c1ccc(F)cc1 (stereo not given) | -1.61
54 | Cc1nc(S(=O)(=O)N2CCSC3(CCCCC3)C2)cn1C | -9.2
55 | COC(C)(C)c1noc(C2(C#N)CCCC2)n1 | -5.11
56 | CCCNC(=O)NC(=O)CNc1c(F)cccc1N1CCCC1 | 0.266
57 | COc1ccccc1N(C)Cc1nc2c(cnn2C)c(=O)[nH]1 | -8.48
58 | COc1ncccc1C(=O)N1CCn2c(COCC3CC3)cnc2C1C (stereo not given) | -1.03
59 | Cc1ccc2c(c1)[C@@H](CC(=O)N1CCN(C)CC1)CCO2 | -11.1
60 | CN1CCN(C(=O)N2CC[C@@](O)(c3ccccc3)[C@H]3CCCC[C@@H]32)CC1 | -9.67
61 | CC(C)N(CCO)C(=O)C1CCC(=O)N(Cc2ccc(Cl)cc2)C1 (stereo not given) | -4.9
62 | NCCO[C@H]1C[C@@H](O)C12CCN(C(=O)COc1cccc(Cl)c1)CC2 | -4.32
63 | CCN1CCC(c2nnc(CN3CCCC3)n2C2CC2)CC1 | -7.3
64 | COc1ccc2c(c1)OCC(CNC(=O)c1cc(C(C)C)on1)C2 (stereo not given) | 0.0723
65 | CCC(=O)N1CCc2[nH]cnc2C12CCN(CC1CCOC1)CC2 (stereo not given) | -0.264
66 | Cc1nn(C)c2nc(N3CCCCC3c3ccc(F)cc3)sc12 (stereo not given) | -7.88

Row | SMILES | cytotoxicity at 10 µM [%]
67 | Cc1nc(N(C)C)nc(N2CCC3(CC2)CNC(=O)O3)c1C | 14.9
68 | CN(C)Cc1nnc(C2CCN(c3ncccn3)CC2)n1C1CC1 | -1.26
69 | CCn1c(N)nc2cc(C(=O)NCCc3nnc(C)s3)cnc21 | -2.46
70 | Cc1ccc2cc(C3(O)CCN(C)CC3)ccc2n1 | -0.432
71 | COc1nc2c(cc1C(=O)N(C)Cc1noc3c1CCCC3)CCC2 | 0.224
72 | O=C(c1ncccc1O)N1CCc2c(nc(-c3ccncc3)[nH]c2=O)C1 | -0.918
73 | CN(CC(=O)N1CCOCC(CO)C1)Cc1ccc(F)cc1 (stereo not given) | -2.82
74 | COc1ccc2c(C)c(C(=O)N3CCC(NC(C)=O)C3)oc2c1 (stereo not given) | 7.72
75 | CC(C)N(C)S(=O)(=O)c1ccc2c(c1)CCN(C(=O)c1ccccn1)C2 | 10.3
76 | COc1ccc(C(=O)N2CCC(C3CCN(c4ncccn4)CC3)C2)o1 (stereo not given) | -12.5
77 | COc1ccc(OCc2cc(C(=O)N3CC=CC3)n[nH]2)c(Cl)c1 | 7.26
78 | CN(Cc1ccc2nsnc2c1)C(=O)CCc1cc2n(n1)CCCNC2 | -4.62
79 | O=C(O)C1(O)CCN(c2ccc3cccc(Cl)c3n2)CC1 | 4.57
80 | O=C(c1cccnc1N1CCCCC1)N1CCCC(n2cccn2)C1 (stereo not given) | -0.438
81 | CC(NC(=O)Cc1cccs1)c1nnc2n1CCC2 (stereo not given) | -7.56
82 | Cn1cnc(S(=O)(=O)NCCCN2CCCCCC2=O)c1Cl | -15.6
83 | COc1ncccc1CNC(=O)c1cnccn1 | -8.77
84 | CC(C)c1ccc(OCCNC(=O)N2CCS(=O)(=O)CC2)cc1 | -5.54
85 | CC(C)(C)NC(=O)CCOc1cccc(F)c1 | -4.95
86 | CSC(C)C(=O)NCc1ccnc(N2CCN(C)CC2)c1 (stereo not given) | -15.3
87 | CC(C)c1nc2c(n1C)CCN(CC(=O)Nc1nncs1)C2 | -10.1
88 | CC(C)c1nnc2n1CCN(C(=O)c1ccc3c(c1)CCC3)C2 | -10.7

Row | SMILES | cytotoxicity at 10 µM [%]
89 | CN(C)c1ccc(CNC(=O)NCCc2cccs2)cn1 | -2.8
90 | COc1ccccc1NC(=O)NCCCn1nc2ccccn2c1=O | -18
91 | Cc1cc(C2CCCN2Cc2nc3ccccc3o2)on1 (stereo not given) | -17
92 | O=C1COc2ccc(C(=O)N3CCCC(n4ccnc4)C3)cc2N1 (stereo not given) | -13.5
93 | Cc1cn2nc(N3CCCC3Cn3cccn3)sc2n1 (stereo not given) | -18.1
94 | Cc1ccc(N2CCCC(NCc3ccc(Cl)o3)C2)nn1 (stereo not given) | -6.83
95 | CN(Cc1ccc(-n2ccnc2)cc1)CC1CCCN1c1cccnn1 (stereo not given) | -6.21
96 | Cc1nc2c(c(C)c1CC(=O)NCc1ccc(F)cc1)c(=O)[nH]n2C | -15.9
97 | CC(=O)N(Cc1ncc(C)o1)C1CCN(Cc2csc(C)n2)C1 (stereo not given) | -15.8
98 | CC(C)c1nccn1C1CCCN(C(=O)c2ccsc2)C1 (stereo not given) | -5.2
99 | CC(C)c1nnc2n1CCN(C(=O)c1ccc(Cn3cccc3)cc1)C2 | -4.28
100 | Cc1cc(C)n(C2CCCN(C(=O)c3ccn(C)c(=O)c3)C2)n1 (stereo not given) | -5.72
101 | O=C(Cc1ccc2c(c1)OCO2)N1CCN(c2cnccn2)CC1 | -5.51
102 | CN(C)c1ncc(-c2cncn2CCc2ccc3c(c2)OCCO3)cn1 | -1.04
103 | Cc1c[nH]nc1C1CCCN1Cc1ncc[nH]1 (stereo not given) | 4.99
104 | CCn1ncc2c1CN(C(=O)c1cc(C)oc1C)CC2COC (stereo not given) | 13
105 | COc1ccc(C[C@H]2CN(C(=O)c3ccc(C)nc3)CC[C@@H]2OC)cc1 | 4.76
106 | Cc1ccc(CN2C[C@H](C(=O)N3CCCCO3)[C@@H]3CCO[C@@H]3C2)o1 | 9.46
107 | Cc1nc(CN2C[C@@H]3CN(c4ncccn4)C[C@@H]3C2=O)cs1 | 5.16
108 | CN1CC(=O)N(c2ccsc2)CC12CCN(S(C)(=O)=O)C2 (stereo not given) | -26.1
109 | CCc1ccc(CN2C[C@@H]3COC[C@H](NS(C)(=O)=O)[C@@H]3C2)o1 | -2.01
110 | Cc1noc(C)c1CN1C[C@H](OCC2CCN(C)CC2)[C@H]2COC[C@H]21 | -4.49
